Assay results pooled from the literature.
Protocols differ between the studies behind these lines.
Target: Tyrosine-protein kinase Fes/Fps (FES, Homo sapiens, UniProt P07332)

Structure (SMILES)	observed	action	method	tested at	endpoint	value
COc1cc2nccc(Oc3ccc(NC(=O)c4c5n(n(-c6ccc(F)cc6)c4=O)CCCC5)cc3)c2cc1OC	enzyme activity	inhibitor	–	0.1 µM	inhibition	-3%
CN1CC(Oc2cnc(C#N)cc2-c2ccn3nc(NC(=O)C4CC4)cc3c2)C1	enzyme activity	inhibitor	–	1 µM	inhibition	8%
COc1cc2ncnc(Nc3ccc(Oc4ccccc4)c(C)c3C)c2cc1OC	enzyme activity	inhibitor	–	1 µM	inhibition	7%
CNCc1ccc(-c2cc(-c3nc(-c4ccc(S(=O)(=O)C(C)C)cc4)cnc3N)on2)cc1	enzyme activity	inhibitor	–	0.4 µM	inhibition	0%
CC(C)(C)c1nc(-c2cccc(NS(=O)(=O)c3c(F)cccc3F)c2F)c(-c2ccnc(N)n2)s1	enzyme activity	inhibitor	radiometric	1 µM	remaining activity	88%
CSc1cccnc1N1CCN(Cc2nc3ccccc3[nH]2)CC1	cell-free assay	–	competition with immobilised ligand	1 µM	remaining binding	98%
Cc1ccc(NC(=O)c2ccc(CN3CCN(C)CC3)cc2)cc1Nc1nccc(-c2cncc(-c3oncc3C)c2)n1	enzyme activity	inhibitor	–	0.5 µM	remaining activity	≤ 50%
COc1ccc2c(c1)O[C@H](c1ccc(OC)c(OC)c1)C[C@@H]2NC(=O)C1(c2ccc3c(c2)OC(F)(F)O3)CC1	cell-free assay	–	competition with immobilised ligand	1 µM	remaining binding	97%
CCN(CC)c1ccc(C2=NNC(=O)CC2C)cc1[N+](=O)[O-] (centres unmarked)	enzyme activity	inhibitor	–	10 µM	remaining activity	103%
Cc1sc(C(=O)NC2COC2)cc1-n1cc(NC(=O)Nc2c(F)cccc2Cl)cn1	enzyme activity	inhibitor	–	10 µM	remaining activity	93.7%
CC1=C(C#N)[C@@H](c2ccc3[nH]nc(C)c3c2)C(C#N)=C(c2ccc(Cl)cc2)N1	cell-free assay	–	competition with immobilised ligand	1 µM	remaining binding	100%
O=C1NC(=O)c2cc(Nc3ccc(F)cc3)c(Nc3ccc(F)cc3)cc21	cell-free assay	–	–	0.5 µM	remaining signal	99.5%
O=C(Nc1cnn(-c2csc(C(=O)NC3COC3)c2)c1)Nc1ccccc1Cl	enzyme activity	inhibitor	–	5 µM	remaining activity	99.3%
COc1ccc2c(O[C@@H]3C[C@H]4C(=O)N[C@]5(C(=O)O)CC5/C=C\CCCCC[C@H](NC(=O)OC5CCCC5)C(=O)N4C3)cc(-c3csc(NC(=O)C(C)C)n3)nc2c1C (some centres unmarked)	cell-free assay	–	competition with immobilised ligand	1 µM	remaining binding	100%
COc1cc(Cl)c(C(=O)N[C@@H](CN[C@H]2CC[C@@H](N)CC2)Cc2ccc(C#N)cc2)cc1-c1ccc(CN[C@H](C)c2ccc(C)cc2)o1	enzyme activity	inhibitor	–	1 µM	remaining activity	94%
NS(=O)(=O)c1cc(NC(=O)Cc2ccccc2)ccc1Oc1cccc(Cl)c1	cell-free assay	–	competition with immobilised ligand	1 µM	remaining binding	92%
c1nc2c(Nc3ccc4c(c3)OCCO4)nc(Nc3ccc4c(c3)OCCO4)nc2[nH]1	enzyme activity	inhibitor	–	10 µM	activity vs control	62%
O=c1nc(-c2ccccn2)sc2ccccc12	cell-free assay	–	competition with immobilised ligand	1 µM	remaining binding	100%
O=c1cc(-c2cccc3c2Sc2ccccc2S3)oc(N2CCOCC2)c1	enzyme activity	inhibitor	–	0.5 µM	remaining activity	104%
CCCS(=O)(=O)Nc1ccc(F)c(C(=O)c2c[nH]c3ncc(-c4ccc(Cl)cc4)cc23)c1F	enzyme activity	inhibitor	–	1 µM	inhibition	< 20%
CCCOc1ccc(OC)c(F)c1C(=O)c1ccc(C(=O)N[C@@H]2CNC[C@H]2NC(=O)c2ccc3[nH]ncc3c2)cc1	enzyme activity	inhibitor	–	10 µM	remaining activity	79%
CS(=O)(=O)N1CCCC(NC(=O)[C@H](CCC2CCCCC2)NC(=O)c2ccc(CNC(=O)c3cnc4ccccn34)cc2)C1 (some centres unmarked)	cell-free assay	–	competition with immobilised ligand	0.1 µM	remaining binding	100%
Cc1ccc(NC(=O)c2ccc(C)c(C(F)(F)F)c2)cc1C#Cc1nn(C2CCC(O)CC2)c2ncnc(N)c12 (centres unmarked)	cell-free assay	–	–	10 µM	remaining signal	34%
